One assay relates to Candida albicans. As to the kind of experiment: Antifungal activity against Candida albicans ATCC 90027 after 48 hrs by broth microdilution method. The conditions noted are these: ATCC 90027, 48 h. Format: functional.
A further assay concerns Vero. As to the kind of experiment: Cytotoxicity against african green monkey Vero cells by MTT assay. Format: cell-based. The conditions noted are these: Chlorocebus sabaeus. The method in brief:
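Vero cells were exposed to compound stocks made in DMSO and serially diluted 2-fold in RPMI 1640 medium. The top test concentration varied between compounds because of limited solubility. MTT read-out followed the kit manufacturer's protocol.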

Converted amounts (≈) assume the structure as drawn.

For `COc1nc([N+](=O)[O-])cn1CC(O)c1ccc(C)cc1C` (racemic), the MIC against Candida albicans was > 256 µg/mL. The compound further registered an IC50 with Vero of 84 µg/mL (≈ 288 µM).

Regarding `COc1nc([N+](=O)[O-])cn1CC(O)c1ccc(-c2ccccc2)cc1` (racemic), in the assay on Candida albicans, the MIC is > 256 µg/mL. Besides, the IC50 in the assay on Vero is > 100 µg/mL.

Take `COc1nc([N+](=O)[O-])cn1CC(OCc1ccc(OC(F)(F)F)cc1)c1ccc(F)cc1F` (racemic): in the assay with Candida albicans, the MIC was > 256 µg/mL. Further, the IC50 with Vero is > 25 µg/mL.

Consider `O=[N+]([O-])c1cn(CC(OCc2cc(F)cc(F)c2)c2ccc(F)cc2F)cn1` (racemic), for which the MIC in the assay with Candida albicans is > 256 µg/mL. Moreover, the IC50 in the assay on Vero is > 50 µg/mL.

With `O=[N+]([O-])c1cn(CC(OCc2cc(F)cc(F)c2)c2ccc(Cl)cc2Cl)c(Br)n1` (racemic), the MIC against Candida albicans was > 256 µg/mL. Further, in the assay on Vero, the IC50 was > 6 µg/mL.

As for `O=[N+]([O-])c1cn(CC(OCc2ccc(F)cc2F)c2ccc(Cl)cc2Cl)cn1` (racemic), the MIC in the assay with Candida albicans was > 256 µg/mL. The IC50 with Vero is > 25 µg/mL.

For `O=[N+]([O-])c1cn2c(n1)OC[C@@H](OCc1ccc(OC(F)(F)F)cc1)C2` [PRETOMANID], the MIC against Candida albicans is > 256 µg/mL.

Regarding `COc1nc([N+](=O)[O-])cn1CC(OCc1cc(F)cc(F)c1)c1ccc(Cl)cc1Cl` (racemic), in the assay with Candida albicans, the MIC was > 256 µg/mL. Further, the IC50 in the assay with Vero was > 50 µg/mL.

Consider `O=[N+]([O-])c1cn(CC(OCc2ccc(Cl)cc2)c2ccc(F)cc2F)cn1` (racemic), for which the MIC with Candida albicans was > 256 µg/mL. Besides, in the assay with Vero, the IC50 is > 25 µg/mL.

For the compound `O=[N+]([O-])c1cn(CC(OCc2ccc(OC(F)(F)F)cc2)c2ccc(F)cc2F)cn1` (racemic), the MIC in the assay on Candida albicans was > 256 µg/mL. In the assay with Vero, the half-inhibitory concentration (IC50) is > 50 µg/mL.

On to `CSc1nc([N+](=O)[O-])cn1CC(OCc1ccc(Cl)cc1)c1ccc(Cl)cc1Cl` (racemic), for which the MIC against Candida albicans was > 256 µg/mL. For the same compound, the IC50 in the assay on Vero is > 13 µg/mL.

Turning to `CSc1nc([N+](=O)[O-])cn1CC(OCc1cc(F)cc(F)c1)c1ccc(Cl)cc1Cl` (racemic), in the assay on Candida albicans, the MIC was > 256 µg/mL. The IC50 in the assay with Vero is > 135 µg/mL.

For `COc1nc([N+](=O)[O-])cn1CC(O)c1ccc(Cl)cc1Cl` (racemic), the MIC in the assay on Candida albicans was > 256 µg/mL. In addition, in the assay with Vero, the IC50 came to 100 µg/mL (≈ 301 µM).

Turning to `O=[N+]([O-])c1cn(CC(OCc2ccccc2F)c2ccc(Cl)cc2Cl)c(Br)n1` (racemic), in the assay on Candida albicans, the MIC was > 256 µg/mL. Moreover, the IC50 in the assay on Vero was > 63 µg/mL.

Take `COc1nc([N+](=O)[O-])cn1CC(OCc1ccc(F)cc1)c1ccc(F)cc1F` (racemic): the MIC with Candida albicans was > 256 µg/mL. Besides, the IC50 in the assay with Vero was > 25 µg/mL.

As for `COc1nc([N+](=O)[O-])cn1CC(O)c1ccc(F)cc1F` (racemic), the MIC with Candida albicans was > 256 µg/mL. Further, in the assay with Vero, the IC50 was > 100 µg/mL.

As to `COc1nc([N+](=O)[O-])cn1CC(O)c1ccc(F)cc1` (racemic), the MIC against Candida albicans is > 256 µg/mL. The IC50 with Vero is > 100 µg/mL.

On to `O=[N+]([O-])c1cn(CC(O)c2ccc(F)cc2F)c(Br)n1` (racemic), for which the MIC in the assay with Candida albicans is > 256 µg/mL. The IC50 with Vero is > 200 µg/mL.

On to `O=[N+]([O-])c1cn(CC(OCc2ccc(Cl)cc2)c2ccc(F)cc2F)c(Br)n1` (racemic), for which the MIC against Candida albicans was > 256 µg/mL. For the same compound, in the assay with Vero, the IC50 is > 25 µg/mL.

Turning to `O=[N+]([O-])c1cn(CC(OCc2cc(F)ccc2F)c2ccc(Cl)cc2Cl)cn1` (racemic), the MIC against Candida albicans was > 256 µg/mL. Also, the IC50 in the assay on Vero was > 25 µg/mL.

With `CSc1nc([N+](=O)[O-])cn1CC(O)c1ccc(Cl)cc1Cl` (racemic), in the assay with Candida albicans, the MIC is > 256 µg/mL. The same compound returned an IC50 in the assay with Vero of 59 µg/mL (≈ 169 µM).

Regarding `O=[N+]([O-])c1cn(CC(OCc2ccc(F)cc2)c2ccc(Cl)cc2Cl)c(Br)n1` (racemic), in the assay on Candida albicans, the MIC was > 256 µg/mL. For the same compound, in the assay on Vero, the IC50 is > 16 µg/mL.

Consider `Cc1nc([N+](=O)[O-])cn1CC(OCc1ccc(Cl)cc1)c1ccc(Cl)cc1Cl` (racemic), for which the MIC against Candida albicans is > 256 µg/mL. Besides, the IC50 with Vero is > 31 µg/mL.

On to `Cc1nc([N+](=O)[O-])cn1CC(O)c1ccc(Cl)cc1Cl` (racemic), for which the MIC with Candida albicans is > 256 µg/mL. Also, in the assay with Vero, the 50% inhibitory concentration (IC50) was > 250 µg/mL.

In turn, `Clc1ccc(COC(Cn2ccnc2)c2ccc(Cl)cc2Cl)cc1` (stereo not drawn) [ECONAZOLE] displayed an MIC in the assay with Candida albicans of 16 µg/mL (≈ 41.9 µM).

For the compound `COc1nc([N+](=O)[O-])cn1CC(O)c1ccccc1` (racemic), the MIC against Candida albicans is > 256 µg/mL. The IC50 in the assay on Vero is > 100 µg/mL.

Take `COc1nc([N+](=O)[O-])cn1CC(OCc1ccc(Cl)cc1)c1ccc(F)cc1F` (racemic): the minimum inhibitory concentration (MIC) with Candida albicans is > 256 µg/mL. The IC50 in the assay on Vero was > 13 µg/mL.

For `O=[N+]([O-])c1cn(CC(OCc2ccc(F)cc2)c2ccc(Cl)cc2Cl)cn1` (racemic), in the assay on Candida albicans, the MIC is > 256 µg/mL. In addition, the IC50 with Vero is > 16 µg/mL.

In the case of `O=[N+]([O-])c1cn(CC(O)c2ccc(F)cc2)c(Br)n1` (racemic), the MIC with Candida albicans was > 256 µg/mL. In addition, in the assay with Vero, the IC50 was > 100 µg/mL.

As to `O=[N+]([O-])c1cn(CC(OCc2ccc(F)cc2)c2ccc(F)cc2F)cn1` (racemic), in the assay on Candida albicans, the MIC was > 256 µg/mL. In the assay on Vero, the IC50 was > 50 µg/mL.

For `COc1nc([N+](=O)[O-])cn1CC(OCc1ccc(Cl)cc1)c1ccc(Cl)cc1Cl` (racemic), the minimum inhibitory concentration (MIC) against Candida albicans is > 256 µg/mL. Besides, the IC50 with Vero is > 8 µg/mL.

Consider `COc1nc([N+](=O)[O-])cn1CC(OCc1ccc(OC(F)(F)F)cc1)c1ccc(Cl)cc1Cl` (racemic), for which the MIC in the assay with Candida albicans is > 256 µg/mL. Further, in the assay on Vero, the IC50 was > 13 µg/mL.

As to `O=[N+]([O-])c1cn(CC(O)c2ccc(Cl)cc2Cl)c(Br)n1` (racemic), the MIC with Candida albicans is > 256 µg/mL. In the assay on Vero, this compound came in with an IC50 of 100 µg/mL (≈ 262 µM).

For `O=[N+]([O-])c1cn(CC(OCc2ccc(OC(F)(F)F)cc2)c2ccc(Cl)cc2Cl)cn1` (racemic), in the assay on Candida albicans, the MIC is > 256 µg/mL. In the assay on Vero, the IC50 was > 25 µg/mL.

On to `COc1nc([N+](=O)[O-])cn1CC(OCc1ccc(F)cc1)c1ccc(Cl)cc1Cl` (racemic), for which, in the assay on Candida albicans, the MIC is > 256 µg/mL. Besides, in the assay with Vero, the IC50 is > 13 µg/mL.

In the case of `O=[N+]([O-])c1cn(CC(OCc2ccc(Cl)cc2)c2ccc(Cl)cc2Cl)cn1` (racemic), the MIC with Candida albicans is > 256 µg/mL. For the same compound, the IC50 in the assay with Vero is > 16 µg/mL.

For `O=[N+]([O-])c1cn(CC(O)c2ccc(F)cc2F)cn1` (racemic), the MIC in the assay on Candida albicans was > 256 µg/mL. In addition, the IC50 in the assay with Vero turned out to be 292 µg/mL (≈ 1080 µM).

Consider `CSc1nc([N+](=O)[O-])cn1CC(OCc1ccc(F)cc1)c1ccc(Cl)cc1Cl` (racemic), for which the MIC in the assay on Candida albicans is > 256 µg/mL. In addition, in the assay on Vero, the IC50 was > 13 µg/mL.

Turning to `COc1nc([N+](=O)[O-])cn1CC(O)c1ccc(Cl)cc1` (racemic), the MIC with Candida albicans is > 256 µg/mL. Besides, the IC50 with Vero was > 100 µg/mL.

Take `O=[N+]([O-])c1cn(CC(O)c2ccc(Cl)cc2)c(Br)n1` (racemic): the MIC in the assay with Candida albicans was > 256 µg/mL. For the same compound, the IC50 in the assay with Vero was > 100 µg/mL.

For the compound `O=[N+]([O-])c1cn(CC(OCc2ccccc2F)c2ccc(Cl)cc2Cl)cn1` (racemic), the MIC in the assay on Candida albicans was > 256 µg/mL. The half-inhibitory concentration (IC50) in the assay on Vero was > 63 µg/mL.

Turning to `Cc1ccc(C(O)Cn2cc([N+](=O)[O-])nc2Br)c(C)c1` (racemic), the MIC in the assay on Candida albicans is > 256 µg/mL. In the assay with Vero, this compound yielded an IC50 of 22 µg/mL (≈ 64.7 µM).

With `O=[N+]([O-])c1cn(CC(O)c2ccccc2)c(Br)n1` (racemic), the MIC in the assay with Candida albicans is > 256 µg/mL. In addition, the IC50 in the assay on Vero is > 100 µg/mL.

On to `CSc1nc([N+](=O)[O-])cn1CC(OCc1ccc(Cl)cc1)c1ccc(F)cc1F` (racemic), for which the MIC in the assay on Candida albicans is > 256 µg/mL. The IC50 in the assay on Vero was > 13 µg/mL.

As to `O=[N+]([O-])c1cn(CC(O)c2ccc(Cl)cc2Cl)cn1` (racemic), in the assay with Candida albicans, the MIC was > 256 µg/mL. In the assay with Vero, the IC50 is > 250 µg/mL.

As to `O=[N+]([O-])c1cn(CC(OCc2cc(F)cc(F)c2)c2ccc(Cl)cc2Cl)cn1` (racemic), in the assay with Candida albicans, the MIC was > 256 µg/mL. Besides, in the assay with Vero, the IC50 was > 25 µg/mL.

For the compound `O=[N+]([O-])c1ccc(C(O)Cn2cc([N+](=O)[O-])nc2Br)cc1` (racemic), the MIC against Candida albicans was > 256 µg/mL. For the same compound, the IC50 in the assay with Vero is > 100 µg/mL.

Regarding `O=[N+]([O-])c1cn(CC(O)c2ccc(-c3ccccc3)cc2)c(Br)n1` (racemic), in the assay on Candida albicans, the MIC is > 256 µg/mL. Further, in the assay on Vero, the IC50 was > 100 µg/mL.

Consider `O=[N+]([O-])c1cn(CC(OCc2ccc(Cl)cc2)c2ccc(Cl)cc2Cl)c(Br)n1` (racemic), for which the MIC with Candida albicans was > 256 µg/mL. In the assay with Vero, the IC50 is > 62.5 µg/mL.

With `COc1nc([N+](=O)[O-])cn1CC(O)c1ccc([N+](=O)[O-])cc1` (racemic), the MIC in the assay on Candida albicans was > 256 µg/mL. Moreover, the IC50 in the assay on Vero was > 100 µg/mL.

The values above are taken from ChEMBL document CHEMBL1681637, “Synthesis and antitubercular activity of monocyclic nitroimidazoles: insights from econazole” (Bioorg Med Chem Lett, 2011).
